An excerpt weighted towards active compounds, which were near 1.4% of everything screened.
PKA-R2B act = activators of PKA-R2B holoenzyme, primary screen, biochemical, fluorescence polarization, Cy5-IP20, human | PKA-R2B holoenzyme dissociation; R2B truncated from residue 108, S112A mutant; 0% DMSO only, 100% 113 µM cGMP | activation, % at 11.4 µM | hit rate 0.079% among 340,000 | AID 504700, 2011 | cAMP-dependent protein kinase catalytic subunit beta (Homo sapiens) + cAMP-dependent …;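 active = activation above a cutoff set at the mean over all compounds plus 3 SD, cut at about 18% in these data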;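 also: higher means more holoenzyme dissociation and a rise in polarization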
SR-BI HDL uptake = inhibitors of SR-BI mediated HDL lipid uptake, primary screen, ldlA[mSR-BI] cells, fluorescence, single point | Scavenger receptor class B member 1 (Mus musculus), Q61009 | ldlA[mSR-BI] CHO cells, DiI-HDL uptake fluorescence, 3 h | inhibition, % at 12.5 µM | hit rate 0.96% among 320,000;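 active = mean replicate inhibition of at least 70% and a set share of replicates each scoring 70 or more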;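 also: 0% = median of neutral control wells and 100% = median of positive control wells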
Target sequence (Q61009 whole entry, looked up): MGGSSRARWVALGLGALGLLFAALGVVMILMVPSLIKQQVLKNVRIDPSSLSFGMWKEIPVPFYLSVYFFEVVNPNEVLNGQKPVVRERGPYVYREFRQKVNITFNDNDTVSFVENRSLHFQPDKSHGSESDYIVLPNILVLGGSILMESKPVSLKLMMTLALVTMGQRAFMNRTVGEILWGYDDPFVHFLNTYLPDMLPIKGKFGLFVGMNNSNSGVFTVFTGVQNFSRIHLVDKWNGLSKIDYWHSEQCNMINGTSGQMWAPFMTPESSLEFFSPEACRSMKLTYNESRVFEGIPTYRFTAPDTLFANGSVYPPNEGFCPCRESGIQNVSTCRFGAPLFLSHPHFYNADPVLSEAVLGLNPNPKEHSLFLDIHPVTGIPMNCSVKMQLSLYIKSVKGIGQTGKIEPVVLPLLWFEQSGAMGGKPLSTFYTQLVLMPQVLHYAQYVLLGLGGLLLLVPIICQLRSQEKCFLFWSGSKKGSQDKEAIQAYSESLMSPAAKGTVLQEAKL
PKA-R1A activ = activators of PKA-R1A holoenzyme, primary screen, biochemical, fluorescence polarization, Cy5-IP20, bovine R1A, mouse PKAc | activation, % at 11.4 µM | AID 504707, 2011 | PKA-R1A dissociation; scaled: DMSO 0%, 113 µM cGMP 100% | cAMP-dependent protein kinase type I-alpha regulatory subunit (Bos taurus) + … | hit rate 0.083% among 340,000;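 active = percent activation above the mean of all tested compounds plus 3 SD, cut at about 19% in these data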;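 also: higher means more PKAc released from R1A so a rise in polarization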
Vif inh = HIV Vif self-association inhibitors, primary screen, imaging, HEK293T, single point; inhibition, % at 7.49 µM; hit rate 0.35% among 340,000; HEK293T cells, Vif self-association by quenched fluorescence, 24 h; AID 602346, 2012; in the data active = inhibition above about 50%, passing the limit was not always enough
SR-BI DiI-HDL act = activators of SR-BI mediated DiI-HDL uptake, primary screen, ldlA[mSR-BI] CHO cells, DiI fluorescence; 3 h; 100 = double the neutral-control signal; AID 504775, 2011; activation, % at 12.5 µM; hit rate 0.096% among 320,000;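 active = mean replicate activation of at least 60% and every replicate at or above 60%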;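 also: 0% = median plate neutral-control signal and 100% = twice that signal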
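Material: SR-BI-overexpressing, LDLR-lacking CHO cells; schedule: compound exposure 3 h, 37 °C; reagent: DiI-labelled HDL at 10 µg/mL final; technique: bottom-read fluorescence, 550/595 nm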
The depositor's hits bear a star; ? = inconclusive; · = not tested or not shown.

SMILES	PKA-R2B act	SR-BI HDL uptake	PKA-R1A activ	Vif inh	SR-BI DiI-HDL act
O=C(N/N=C/c1ccccc1OC(F)F)c1cc(-c2ccncc2)nc2ccccc12	-3.5	89.8*	7.2	24.3	-89.8
Cc1nnc(SCCn2c(N(C)Cc3ccccc3)nc3c2c(=O)[nH]c(=O)n3C)s1	2.2	-20.0	-5.3	61.9*	20.0
C[C@H]1COC[C@@H](C/C=C/c2ccccc2)N1c1ccccc1	-3.6	·	-10.3	-1.5	·
Cc1cc(NC(=O)c2c(F)cccc2F)n(-c2nc3ccccc3[nH]2)n1	-4.6	66.2	-0.7	-10.0	-66.2
COc1ccc(S(=O)(=O)N2CC(O)CC2C(=O)Nc2cccnc2)cc1 (centres undefined)	3.3	-1.3	15.7	-13.7	1.3
COc1cc(/C=C2\SC(=O)N(CCNC(=O)c3sc4cc(F)ccc4c3Cl)C2=O)cc(OC)c1OC	-9.9	·	3.1	62.6*	·
Cc1ccc(F)cc1C(=O)N1CCCC(c2cc(C(=O)Nc3ccccc3Cl)no2)C1 (centres undefined)	·	·	·	-7.6	·
CCC(=O)N1CCN(c2ccc(NC(=O)c3ccc([N+](=O)[O-])o3)cc2Cl)CC1	2.6	39.8	4.8	65.6*	-39.8
Cc1ccc(C)c(N2CC(C(=O)Nc3nccs3)CC2=O)c1 (centres undefined)	-5.2	-9.8	-15.5	-22.9	9.8
COc1cc(NC(=O)c2cc([N+](=O)[O-])ccc2N2CCOCC2)ccc1NC(=O)c1ccco1	5.2	80.3*	2.7	-5.4	-80.3
Cn1cc(C(=O)N/N=C/C2=C(N3CCOCC3)C(=C\c3ccccc3)/CC2)ccc1=O	-10.7	47.5	-7.5	?	-47.5
O=C(O)c1ccccc1Cc1ccc2c(c1)CCCC2	4.4	-228.1	12.7	16.6	?
CCOCC(=O)OCC(=O)NC12CC3CC(CC(C3)C1)C2	-0.3	-18.5	-18.1	10.1	18.5
COc1ccc(Cl)cc1NC(=O)NC1CCCCC1	-8.3	19.3	-1.6	-5.3	-19.3
COc1ccc(NC(=O)C(NC(=O)Cc2cccs2)c2ccc(C)cc2)cc1 (centres undefined)	-7.3	-64.5	-4.2	1.1	64.5*
O=C(Nc1cccc(-c2csc(Nc3cccc(C(F)(F)F)c3)n2)c1)c1ccccc1	-10.2	78.3*	-4.5	-2.8	-78.3
O=C(Nc1ccccc1)c1ccccc1OCc1ccc(F)cc1	2.6	74.1*	-8.3	-1.7	-74.1
Cc1cc(Cl)n2c(nc3cc(F)c(F)cc32)c1C#N	-7.0	11.0	4.3	77.3*	-11.0
OCc1ccccc1-c1cccc2nccn12	·	·	·	-2.3	·
O=C(COc1ccccc1)Nc1ccccc1N1CCN(c2ccc(F)cc2)CC1	-3.7	80.0*	0.2	1.0	-80.0
O=C(COc1ccccc1[N+](=O)[O-])Nc1cccc(S(=O)(=O)N2CCCC2)c1	-4.3	33.9	3.5	-4.4	-33.9
Cc1ccc(S(=O)(=O)c2ccc([N+](=O)[O-])o2)cc1	-5.9	17.0	-7.5	89.9*	-17.0
N=c1n(CCN2CCOCC2)c2ccccc2n1CC(=O)c1cccc([N+](=O)[O-])c1	-17.3	76.9*	-2.7	-2.3	-76.9
Cc1ccnc(NCc2cc(Cl)cc(Cl)c2O)c1	-3.4	·	-1.9	·	·
COc1ccc(OC)c(CCNC(=O)C(=O)Nc2ccc3nc4n(c(=O)c3c2)CCCCC4)c1	-4.3	77.1*	-12.5	-0.8	-77.1
SMILES	PKA-R2B act	SR-BI HDL uptake	PKA-R1A activ	Vif inh	SR-BI DiI-HDL act
CC(Sc1ccc(Cl)cc1)C(=O)NNC(=O)c1ccccc1O (centres undefined)	-9.7	97.0*	-4.1	-5.4	-97.0
CCN(CC)C1Oc2cc3c(cc2C(c2cc(OC)c(OC)c(OC)c2)C1C)OCO3 (centres undefined)	-8.8	4.7	0.3	55.0*	-4.7
Cc1ccc(OCC(=O)NN=C2C3CC4CC(C3)CC2C4)cc1	-1.5	9.2	-2.6	-11.4	-9.2
O=C(NCC(=O)N1CCN(S(=O)(=O)c2cccs2)CC1)c1ccc(Cl)cc1	-5.5	1.5	4.1	57.8*	-1.5
CCn1c(COc2ccccc2)nnc1SCC(=O)c1cccc([N+](=O)[O-])c1	-7.4	26.9	-6.7	2.5	-26.9
CCCCCCCC(=O)Nc1ccc(C(=O)N/N=C/c2cccc([N+](=O)[O-])c2)cc1	1.5	86.9*	2.3	0.2	-86.9
Cc1ccc(C)c(S(=O)(=O)NCC(=O)OCC(=O)Nc2sccc2C(N)=O)c1	-6.6	-23.2	3.0	-0.1	23.2
COc1cccc(NC(=O)CCCNC(=O)Cn2cnc3sc(C)c(C)c3c2=O)c1	-13.1	18.4	-10.1	7.1	-18.4
Cc1ccc(OCC(=O)NNC(=O)CCc2ccccc2)c(Br)c1	-7.1	6.0	-3.3	6.8	-6.0
NC(=S)NN=C(c1ccc(F)cc1)C1CC1	-9.2	89.7*	-3.3	69.9*	-89.7
COC(=O)c1ccc2c(c1)C(C)(C)C(/C=C/c1ccccc1O)=[N+]2C	-3.1	75.5*	-17.6	-1.6	-75.5
Cc1ccc(N(CCC#N)C(=O)CN2C(=O)NC(Cc3ccccc3)C2=O)cc1 (centres undefined)	0.8	-7.1	-5.9	·	7.1
O=C(Nc1ccc(N2CCN(C(=O)c3ccco3)CC2)c(Cl)c1)c1cc2ccccc2o1	4.9	81.5*	0.3	-3.4	-81.5
CCOC(=O)C1(Cc2cccc(F)c2)CCN(Cc2cnn(CC)c2)CC1	4.9	-4.0	6.6	-7.1	4.0
OCCCNc1ncnc2c1ncn2[C@H]1CN(Cc2cccs2)C[C@@H](CO)O1	·	·	·	4.5	·
O=C(NC1CCCCC1)c1ccc2ccccc2c1O	1.6	·	4.7	-1.5	·
COc1ccc(-c2nnc3n2N=C(C)CS3)cc1	-9.6	-4.8	8.8	-3.4	4.8
O=C(Nc1ncc(Cc2cccc(Cl)c2Cl)s1)c1ccc([N+](=O)[O-])cc1	2.3	66.0	3.5	2.8	-66.0
COc1cc(/C=C/C(=O)c2ccc3c(c2)OCCO3)cc(OC)c1OC	6.8	71.6*	-7.4	-3.8	-71.6
COc1cccc2c1OC1(N3CCOCC3)CCCCC1C2C[N+](=O)[O-] (centres undefined)	-9.6	·	-15.8	6.1	·
CCc1nnc(NC(=O)c2nc(S(=O)(=O)Cc3ccccc3)ncc2Cl)s1	-9.9	-10.3	1.9	-20.0	10.3
COc1ccc(C(=O)C=CNNC(=O)c2ccc(Cl)cc2)cc1	0.7	95.5*	0.8	0.6	-95.5
Oc1[nH]c2ccccc2c1N=Nc1ccccn1	-1.8	-3.4	-0.9	-11.1	3.4
